Converted amounts (≈) assume the structure as drawn.
Assays:
[1] = Apparent permeability in MDCK cells; assay type: ADME, cell-based, Canis lupus familiaris; conditions: dog
[2] = Clearance in rat at 0.5 mg/kg, iv or 1 mg/kg, po; assay type: ADME, organism-based; conditions: in vivo
How it was run: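 Rat dosed iv at 0.5 mpk or po at 1 mpk, each as a solution in PEG400/H2O (60:40 (v/v)).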

[3] = Intrinsic clearance in rat hepatocytes after 120 mins by LC-MS/MS analysis; assay type: ADME, cell-based, Hepatocyte; conditions: read-out: CLH
[4] = Solubility of the compound in FaSSIF solution at 100 uM after overnight incubation by UPLC/DAD analysis; assay type: physicochemical
[5] = Intrinsic clearance in human hepatocytes after 120 mins by LC-MS/MS analysis; assay type: ADME, cell-based, Hepatocyte; conditions: read-out: CLH
[6] = biological target: Stimulator of interferon genes protein (Homo sapiens, UniProt Q86WV6); test: Displacement of [3H]cGAMP from full length human HAQ STING expressed in Trichopulsia ni membranes preincubated for 30 mins followed by [3H]cGAMP addition and measured after 60 mins by scintillation counting method; assay type: cell membranes
Sequence of Stimulator of interferon genes protein (Q86WV6 whole entry, looked up): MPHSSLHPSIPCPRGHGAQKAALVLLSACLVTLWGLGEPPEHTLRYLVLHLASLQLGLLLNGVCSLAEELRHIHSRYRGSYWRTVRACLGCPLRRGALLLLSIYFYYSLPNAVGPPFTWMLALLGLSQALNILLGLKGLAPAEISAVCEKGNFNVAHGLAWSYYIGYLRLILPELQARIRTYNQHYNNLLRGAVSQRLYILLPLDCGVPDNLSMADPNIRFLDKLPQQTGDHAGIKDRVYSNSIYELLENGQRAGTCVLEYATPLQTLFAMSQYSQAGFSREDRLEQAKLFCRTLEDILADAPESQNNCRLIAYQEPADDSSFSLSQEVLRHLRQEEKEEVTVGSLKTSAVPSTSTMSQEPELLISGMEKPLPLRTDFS

SMILES | Papp [1] [×10⁻⁶ cm/s] | clearance [2] [mL/min/kg] | CLint scaled [3] [mL/min/kg] | solubility at 100 µM [4] [µM] | CLint scaled [5] [mL/min/kg] | IC50 [6] [µM]
CC(C)(C)c1ccc(N2C(=O)c3cc(F)ccc3[C@H](CC(=O)O)[C@H]2c2ccc3c(c2)OCCO3)cc1Cl | 18 | 45 | 240 | 187 (≈ 98 µg/mL) | 31 | –
N#Cc1ccc([C@@H]2[C@@H](C(=O)O)c3ccccc3C(=O)N2c2ccc3c(c2)CCC3)cc1 (racemic) | – | – | – | – | – | > 20
CC(C)(C)c1ccc(N2C(=O)c3ccccc3[C@H](C(=O)O)[C@H]2c2ccc3c(c2)OCCO3)cc1Cl | 9 | 38 | 158 | 151 (≈ 74.3 µg/mL) | 28 | –
O=C(O)[C@H]1c2ccccc2C(=O)N(c2ccc3c(c2)CCC3)[C@@H]1c1ccc(Oc2ccccc2)cc1 (racemic) | – | – | – | – | – | > 20

Further lines, results first:

Papp [1] [×10⁻⁶ cm/s] | clearance [2] [mL/min/kg] | CLint scaled [3] [mL/min/kg] | solubility at 100 µM [4] [µM] | CLint scaled [5] [mL/min/kg] | IC50 [6] [µM] | SMILES
– | – | – | – | – | > 20 | O=C(O)[C@H]1c2ccccc2C(=O)N(c2ccc3c(c2)CCC3)[C@@H]1c1ccc2c(c1)OC(F)(F)O2 (racemic)
– | – | – | – | – | > 20 | CN(C)c1ccc([C@@H]2[C@@H](C(=O)O)c3ccccc3C(=O)N2c2ccc3c(c2)CCC3)cc1 (racemic)
– | – | – | – | – | > 20 | CC(C)c1ccc(N2C(=O)c3ccccc3[C@H](C(=O)O)[C@H]2c2ccc3ccccc3c2)cc1 (racemic)
